According to ChEMBL document CHEMBL2040845, “Discovery of novel sulfonated small molecules that inhibit vascular tube formation” (Bioorg Med Chem Lett, 2012):
Activity calls are given as the source filed them. The rule behind the calls is not given here.

How the values were obtained:
Type in all cases: functional
Bos taurus [1] = organism: Bos taurus; test: Antiangiogenic activity against BLMVEC grown on RGF-BME assessed as inhibition of tube formation at 100 uM after 16 hrs by calcein staining-based microscopy
Summary of the method: (§1)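 1×10^5 BLMVEC premixed with test compound in MCDB-131 medium, then added to matrigel in duplicate wells. Wells received 100 μM compound. Controls were untreated wells and sulforaphane. Plates were incubated 16 hrs at 37 °C and cells were imaged by microscopy. Inhibition was scored from network morphology: branching and interconnection of tubes versus dispersed cells or short, unconnected tubes.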

Bos taurus [2] = organism: Bos taurus; test: Antiangiogenic activity against BLMVEC grown on RGF-BME assessed as formation of small cell clumps at 100 uM after 16 hrs by calcein staining-based microscopy; summary of the method: as §1
Endothelial cell = test: Antiangiogenic activity against BLMVEC grown on RGF-BME assessed as dispersed endothelial cells at 100 uM after 16 hrs by calcein staining-based microscopy; details: Bos taurus; summary of the method: as §1
Bos taurus [3] = organism: Bos taurus; test: Antiangiogenic activity against BLMVEC grown on RGF-BME assessed as inhibition of tube-like network formation at 100 uM after 16 hrs by calcein staining-based microscopy; summary of the method: as §1
Bos taurus [4] = organism: Bos taurus; test: Antiangiogenic activity against BLMVEC grown on RGF-BME assessed as inhibition of branching at 100 uM after 16 hrs by calcein staining-based microscopy; summary of the method: as §1

Structure (SMILES): O=C(CCc1ccc(OS(=O)(=O)O)cc1)c1c(OS(=O)(=O)O)cc(OS(=O)(=O)O)cc1OS(=O)(=O)O
- inhibition (Bos taurus [1]): Active
- Activity (Bos taurus [2]): Active
- Activity (Endothelial cell): Active
- inhibition (Bos taurus [3]): Active

Structure (SMILES): O=c1c(OS(=O)(=O)O)c(-c2ccccc2OS(=O)(=O)O)oc2ccccc12
- inhibition (Bos taurus [1]): Active
- Activity (Bos taurus [2]): Active
- Activity (Endothelial cell): Active
- inhibition (Bos taurus [3]): Active

Structure (SMILES): O=C1c2c(cc(OS(=O)(=O)O)cc2OS(=O)(=O)O)O[C@@H](c2ccc(OS(=O)(=O)O)c(OS(=O)(=O)O)c2)[C@H]1OS(=O)(=O)O
- inhibition (Bos taurus [1]): inactive
- Activity (Bos taurus [2]): inactive
- Activity (Endothelial cell): inactive
- inhibition (Bos taurus [4]): inactive
- inhibition (Bos taurus [3]): inactive

Structure (SMILES): O=C(c1ccc(OS(=O)(=O)O)c(OS(=O)(=O)O)c1)N1CCc2cc(OS(=O)(=O)O)c(OS(=O)(=O)O)cc2C1
- inhibition (Bos taurus [1]): inactive
- Activity (Bos taurus [2]): inactive
- Activity (Endothelial cell): inactive
- inhibition (Bos taurus [4]): inactive
- inhibition (Bos taurus [3]): inactive

Structure (SMILES): O=c1cc(-c2ccc(OS(=O)(=O)O)c(OS(=O)(=O)O)c2)oc2cc(OS(=O)(=O)O)cc(OS(=O)(=O)O)c12
- inhibition (Bos taurus [1]): Active
- Activity (Bos taurus [2]): Active
- Activity (Endothelial cell): Active
- inhibition (Bos taurus [3]): Active

Structure (SMILES): O=c1cc(-c2ccc(OS(=O)(=O)O)cc2)oc2cc(OS(=O)(=O)O)cc(OS(=O)(=O)O)c12
- inhibition (Bos taurus [1]): Active
- Activity (Bos taurus [2]): Active
- Activity (Endothelial cell): Active
- inhibition (Bos taurus [3]): Active

Structure (SMILES): O=C1c2c(cc(OS(=O)(=O)O)cc2OS(=O)(=O)O)O[C@@H](c2ccc(OS(=O)(=O)O)c(OS(=O)(=O)O)c2)[C@@H]1OS(=O)(=O)O
- inhibition (Bos taurus [1]): inactive
- Activity (Bos taurus [2]): inactive
- Activity (Endothelial cell): inactive
- inhibition (Bos taurus [4]): inactive
- inhibition (Bos taurus [3]): inactive

Structure (SMILES): O=c1c(OS(=O)(=O)O)c(-c2ccc(OS(=O)(=O)O)c(OS(=O)(=O)O)c2)oc2cc(OS(=O)(=O)O)ccc12
- inhibition (Bos taurus [1]): inactive
- Activity (Bos taurus [2]): inactive
- Activity (Endothelial cell): inactive
- inhibition (Bos taurus [4]): inactive
- inhibition (Bos taurus [3]): inactive

Structure (SMILES): CCOC(=O)[C@@H]1Cc2cc(OS(=O)(=O)O)c(OS(=O)(=O)O)cc2CN1C(=O)c1cc(OS(=O)(=O)O)c(OS(=O)(=O)O)c(OS(=O)(=O)O)c1
- inhibition (Bos taurus [1]): inactive
- Activity (Bos taurus [2]): inactive
- Activity (Endothelial cell): inactive
- inhibition (Bos taurus [4]): inactive
- inhibition (Bos taurus [3]): inactive

Structure (SMILES): O=c1c(OS(=O)(=O)O)c(-c2ccc(OS(=O)(=O)O)cc2OS(=O)(=O)O)oc2ccc(OS(=O)(=O)O)cc12
- inhibition (Bos taurus [1]): inactive
- Activity (Bos taurus [2]): inactive
- Activity (Endothelial cell): inactive
- inhibition (Bos taurus [4]): inactive
- inhibition (Bos taurus [3]): inactive

Structure (SMILES): CCOC(=O)[C@@H]1Cc2cc(OS(=O)(=O)O)c(OS(=O)(=O)O)cc2CN1C(=O)c1ccc(OS(=O)(=O)O)c(OS(=O)(=O)O)c1
- inhibition (Bos taurus [1]): inactive
- Activity (Bos taurus [2]): inactive
- Activity (Endothelial cell): inactive
- inhibition (Bos taurus [4]): inactive
- inhibition (Bos taurus [3]): inactive

Structure (SMILES): O=C(c1cc(OS(=O)(=O)O)c(OS(=O)(=O)O)c(OS(=O)(=O)O)c1)N1CCc2cc(OS(=O)(=O)O)c(OS(=O)(=O)O)cc2C1
- inhibition (Bos taurus [1]): inactive
- Activity (Bos taurus [2]): inactive
- Activity (Endothelial cell): inactive
- inhibition (Bos taurus [4]): inactive
- inhibition (Bos taurus [3]): inactive

Structure (SMILES): O=c1c(OS(=O)(=O)O)c(-c2ccc(OS(=O)(=O)O)c(OS(=O)(=O)O)c2)oc2cc(OS(=O)(=O)O)cc(OS(=O)(=O)O)c12
- inhibition (Bos taurus [1]): inactive
- Activity (Bos taurus [2]): inactive
- Activity (Endothelial cell): inactive
- inhibition (Bos taurus [4]): inactive
- inhibition (Bos taurus [3]): inactive

Structure (SMILES): C[C@]12CC[C@@H]3c4ccc(OS(=O)(=O)O)cc4CC[C@H]3[C@@H]1CC[C@@H]2O
- inhibition (Bos taurus [1]): Active
- Activity (Bos taurus [2]): Active
- Activity (Endothelial cell): Active
- inhibition (Bos taurus [3]): Active
